This is an account of results in ChEMBL document CHEMBL1154086, “Novel Biginelli dihydropyrimidines with potential anticancer activity: a parallel synthesis and CoMSIA study” (Eur J Med Chem, 2009).

Calls of active or inactive are those of the source. The calls are words filed in the database; no cut-off is given here.

Holding throughout (format): functional
For test [1], the system named is MCF7. Kind of test: Anticancer activity against human MCF7 cells assessed as cell viability at 10 ug after 3 hrs by trypan blue dye exclusion assay. In outline: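 MCF-7 cells grown in peritoneal cavity of albino mice (25–30 g) after i.p. injection of 1 × 10^6 cells/ml; aspirated day 15, washed three times in HBSS, adjusted to 1 × 10^6 cells/ml. 0.1 ml cells plus 0.1 ml compound (10 µg), 37 °C, 5% CO2, 3 h. Trypan blue (0.4%, 1:1) exclusion, haemocytometer count; % cytotoxicity versus untreated control, triplicate.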

The subject of test [2] is Radical scavenging activity. Kind of test: Antioxidant activity assessed as DPPH radical scavenging activity at 100 ug after 30 mins by ELISA. In outline: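 Ethanolic DPPH (200 µl) mixed with 10 µl compound solution (100 µg) in 96-well plate, 37 °C for 30 min; decrease in absorbance read at 490 nm on ELISA reader. Ascorbic acid (10 µg) standard.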
In test [3] the test system is Radical scavenging activity. Kind of test: Antioxidant activity assessed as DPPH radical scavenging activity after 30 mins by ELISA. An outline of the steps:
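DPPH discolouration in 96-well plate: 200 µl ethanolic DPPH plus 10 µl compound solution; 37 °C, 30 min; absorbance at 490 nm on ELISA reader. IC50 (concentration inhibiting 50% of free radicals) from serial dilutions below 100 µg. Ascorbic acid (10 µg) standard.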
A general note: Loss of DPPH colour is used to gauge radical scavenging.

On to `COc1cc(C2NC(=O)NC(C)=C2C(=O)Nc2ccccc2Cl)ccc1O` (centres undefined), for which the Activity in test [1] turned out to be 52%. Also, the outcome in test [2] was inactive.

Consider `CC1=C(C(=O)Nc2ccccc2Cl)C(c2cccc([N+](=O)[O-])c2)NC(=S)N1` (centres undefined), for which the Activity in test [1] stood at 13%. The result in test [2] was inactive.

With `CC1=C(C(=O)Nc2ccccc2Cl)C(c2ccccc2)NC(=N)N1C#N` (centres undefined), the Activity in test [1] turned out to be 35%. Also, the result in test [2] was inactive.

On to `CC1=C(C(=O)Nc2ccccc2Cl)C(C(=O)/C=C/c2ccccc2)NC(=O)N1` (centres undefined), for which the Activity in test [1] is 79%. The result in test [2] was inactive.

`CNC(=O)C1=C(C)NC(=S)NC1c1ccc(O)c(OC)c1` (centres undefined): the Activity in test [1] stood at 41%. Moreover, the result in test [2] was inactive.

On to `CNC(=O)C1=C(C)NC(=S)NC1c1ccco1` (centres undefined), for which, in test [1], the Activity is 57%. Besides, the outcome in test [2] was inactive.

Regarding `CNC(=O)C1=C(C)NC(=S)NC1c1ccccc1` (centres undefined), the Activity in test [1] came to 35%. Besides, the result in test [2] was inactive.

As for `CNC(=O)C1=C(C)NC(=O)NC1c1cccc([N+](=O)[O-])c1` (centres undefined), the Activity in test [1] is reported as 23%. The IC50 in test [3] was 63 µg.

For `COc1ccc(C2NC(=O)NC(C)=C2C(=O)Nc2ccccc2Cl)cc1` (centres undefined), the Activity in test [1] stood at 51%. Besides, the result in test [2] was inactive.

Take `CNC(=O)C1=C(C)NC(=O)NC1c1ccncc1` (centres undefined): the Activity in test [1] stood at 64%. Further, in test [2], the outcome was inactive.

On to `CC1=C(C(=O)Nc2ccccc2Cl)C(c2ccccc2O)NC(=O)N1` (centres undefined), for which the Activity in test [1] was found to be 58%. Moreover, the outcome in test [2] was inactive.

Take `CC1=C(C(=O)Nc2ccccc2Cl)C(c2ccc(Br)cc2)NC(=S)N1` (centres undefined): in test [1], the Activity came to 18%. In test [2], the result was inactive.

In the case of `CNC(=O)C1=C(C)NC(=O)NC1c1ccc(OC)cc1` (centres undefined), in test [1], the Activity worked out at 41%. In addition, the result in test [2] was inactive.

In the case of `CNC(=O)C1=C(C)NC(=O)NC1c1ccccc1` (centres undefined), the Activity in test [1] worked out at 27%. In addition, in test [2], the outcome was inactive.

For `CNC(=O)C1=C(C)NC(=S)NC1c1cccc([N+](=O)[O-])c1` (centres undefined), the Activity in test [1] was 39%. Further, in test [3], the IC50 was determined as 58 µg.

For the molecule `CC1=C(C(=O)Nc2ccccc2Cl)C(c2ccccc2)NC(=O)N1` (centres undefined), the Activity in test [1] came to 30%. Further, the outcome in test [2] was inactive.

For `CC1=C(C(=O)Nc2ccccc2Cl)C(c2cccc([N+](=O)[O-])c2)NC(=O)N1` (centres undefined), the Activity in test [1] is 29%. In addition, the outcome in test [2] was inactive.

Turning to `CC1=C(C(=O)Nc2ccccc2Cl)C(c2ccncc2)NC(=O)N1` (centres undefined), the Activity in test [1] stood at 59%. In test [2], the outcome was inactive.

In the case of `CC1=C(C(=O)Nc2ccccc2Cl)C(c2ccncc2)NC(=S)N1` (centres undefined), the Activity in test [1] is on record as 72%. Further, in test [2], the result was inactive.

Take `CNC(=O)C1=C(C)NC(=O)NC1C(=O)/C=C/c1ccccc1` (centres undefined): the Activity in test [1] came out at 47%. Besides, in test [2], the result was inactive.

As to `CC1=C(C(=O)Nc2ccccc2Cl)C(c2ccccc2)NC(=S)N1` (centres undefined), in test [1], the Activity was determined as 25%. For the same molecule, in test [2], the outcome was inactive.

As to `CNC(=O)C1=C(C)NC(=O)NC1c1ccco1` (centres undefined), the Activity in test [1] is listed as 61%. For the same molecule, the outcome in test [2] was inactive.

Take `CC1=C(C(=O)Nc2ccccc2Cl)C(c2ccco2)NC(=S)N1` (centres undefined): the Activity in test [1] amounted to 76%. The result in test [2] was inactive.

With `CNC(=O)C1=C(C)NC(=S)NC1c1ccc(OC)cc1` (centres undefined), in test [1], the Activity is given as 48%. In addition, the result in test [2] was inactive.

In the case of `CC1=C(C(=O)Nc2ccccc2Cl)C(C(=O)/C=C/c2ccccc2)NC(=S)N1` (centres undefined), in test [1], the Activity was 71%. In addition, the outcome in test [2] was inactive.

Regarding `CNC(=O)C1=C(C)NC(=O)NC1c1ccc(O)c(OC)c1` (centres undefined), the Activity in test [1] is on record as 49%. In addition, the result in test [2] was inactive.

On to `CC1=C(C(=O)Nc2ccccc2Cl)C(c2ccco2)NC(=O)N1` (centres undefined), for which the Activity in test [1] is reported as 69%. In addition, the outcome in test [2] was inactive.

For `COc1ccc(C2NC(=S)NC(C)=C2C(=O)Nc2ccccc2Cl)cc1` (centres undefined), the Activity in test [1] worked out at 47%. In test [2], the result was inactive.

`CNC(=O)C1=C(C)NC(=S)NC1c1ccccc1O` (centres undefined): the Activity in test [1] was 45%. The result in test [2] was inactive.

On to `CC1=C(C(=O)Nc2ccccc2Cl)C(c2ccc(Br)cc2)NC(=O)N1` (centres undefined), for which the Activity in test [1] amounted to 7%. Also, the result in test [2] was inactive.

As to `COc1cc(C2NC(=S)NC(C)=C2C(=O)Nc2ccccc2Cl)ccc1O` (centres undefined), the Activity in test [1] is 45%. The result in test [2] was inactive.

As to `CC1=C(C(=O)Nc2ccccc2Cl)C(c2ccccc2O)NC(=S)N1` (centres undefined), in test [1], the Activity came out at 49%. Also, the outcome in test [2] was inactive.
